Assay outcomes from PubChem BioAssay.
FGF22 binding: binders of human FGF22 protein, primary screen, FGF22 synaptogenesis inhibitor project, biophysical, thermal shift, single point; activity (Tm shift, normalised), % at 9.99 µM; hit rate 1.5% among 340,000; Fibroblast growth factor 22 (Homo sapiens), Q9HCT0; recombinant FGF22 thermal shift, SYPRO orange fluorescence; percent of sucrose octasulfate shift, DMSO zero;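 active = mean Tm shift, scaled 0 neutral to 100 positive control, at about 1.3% or above, every replicate too, limit read from the data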
Target sequence (Q9HCT0 whole entry, looked up): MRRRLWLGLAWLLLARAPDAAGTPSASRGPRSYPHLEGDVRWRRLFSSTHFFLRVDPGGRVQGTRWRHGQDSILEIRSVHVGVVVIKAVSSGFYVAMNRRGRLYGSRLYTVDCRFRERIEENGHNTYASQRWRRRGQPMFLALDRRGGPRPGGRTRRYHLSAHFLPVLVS
HCV NS3 hel inh: inhibitors of HCV NS3 helicase, primary screen, biochemical, Cy5 molecular beacon fluorescence | AID 1800, 2009 | hit rate 0.56% among 290,000 | NS3 helicase DNA unwinding | Hepatitis C virus NS3 helicase | inhibition, % at 10.9 µM;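 active = inhibition above the mean of all tested compounds plus 3 SD, set per campaign, cut at about 35% in these data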;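 note: 0% = DMSO wells and 100% = thioflavine S control wells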
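System: HCV NS3 helicase fragment; control set: DMSO and thioflavine S; technique: Cy5 fluorescence at 0 and 60 min, beacon hairpin quenching; reagent: beacon DNA duplex substrate plus ATP; replicates: singlicate; schedule: 1 h reaction at 25 °C, ATP-initiated; medium: MOPS buffer pH 6.5 with MgCl2, DTT, Tween20, BSA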
ZTA DNA inh: ZTA (EBV) inhibition in EBNA-1 counter-screen; ZTA-DNA binding, fluorescence polarization; inhibition, % at 11 µM; hit rate 0.15% among 320,000; in the data active = inhibition above about 33%
Target sequence (P03206 whole entry, looked up): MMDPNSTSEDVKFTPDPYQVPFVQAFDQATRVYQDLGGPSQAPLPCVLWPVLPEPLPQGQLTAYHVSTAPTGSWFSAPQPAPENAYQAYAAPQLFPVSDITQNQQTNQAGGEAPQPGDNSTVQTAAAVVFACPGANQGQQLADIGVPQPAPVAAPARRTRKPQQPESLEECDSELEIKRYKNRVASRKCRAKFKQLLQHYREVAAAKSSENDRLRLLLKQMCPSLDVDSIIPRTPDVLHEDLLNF
FID counter: compounds displacing fluorescent DNA intercalator, primary screen, artefact control for HCV NS3 helicase inhibitor project, biochemical, FID fluorescence | inhibition, % at 7.9 µM | hit rate 0.17% among 290,000 | DNA fluorescent intercalator displacement | AID 1845, 2009; in the data active = inhibition above about 37%;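 note: 0% = vehicle and 100% = reference compound; higher means more ethidium bromide displaced from hairpin DNA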
NR3A LBD binder: binders of NR3A ligand-binding domain, primary screen, biophysical, differential scanning fluorimetry, uHTS; Glutamate receptor ionotropic, NMDA 3A (GRIN3A) ligand-binding domain; NR3A LBD differential scanning fluorimetry, Tm shift; 0% = protein alone, 100% = glycine-bound protein; Tm shift relative to glycine control, % at 25 µM; hit rate 2.5% among 340,000;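 active = melting temperature shift of at least 10% of the positive control shift, at one fixed dose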
EBNA-1 inh: EBNA-1 DNA-binding inhibitors, primary screen, biochemical, fluorescence polarization. inhibition, % at 14.8 µM. hit rate 0.34% among 300,000; in the data active = inhibition above about 28%
* = called active by the depositor; nt = no result shown. This is a sample that favours compounds with a hit; in the whole collection about 3.6% have one here.

SMILES	FGF22 binding	HCV NS3 hel inh	ZTA DNA inh	FID counter	NR3A LBD binder	EBNA-1 inh
Cc1noc(C)c1S(=O)(=O)Nc1ccc2c(c1)C(=O)N([C@@H](C)CO)C[C@@H](C)[C@@H](CN(C)Cc1ccc(C(=O)O)cc1)OCCCC[C@H](C)O2	1	nt	nt	nt	nt	nt
CCC(Sc1nc(-c2cccc(OC)c2)c(C#N)c(=O)[nH]1)C(=O)Nc1nnc(C(C)C)s1 (stereo unspecified)	2.1*	-11	29	-13	-11	8
C/C=C/C(=O)OCC(=O)Nc1ccc(C)c(S(=O)(=O)N(C)C)c1	44*	5	7	-3	-2	17
Cc1cc(C)nc(SCc2nnc(SCC(=O)Nc3ccc(C)c(C)c3)n2Cc2ccco2)n1	nt	2	-22	-34	1	0
COC(=O)c1cc(S(=O)(=O)N2CCOCC2)c(Cl)cc1N1CCOCC1	nt	-6	0	-2	0	-3
NS(=O)(=O)c1ccc(NCc2cnc3ccccc3n2)cc1	43*	nt	nt	nt	nt	nt
O=C(Cc1ccccc1)N1C[C@@H]2[C@H](c3ccccc31)[C@H](CO)N2C(=O)c1cccc(F)c1	0	nt	nt	nt	nt	nt
COc1ccc(-c2cc(-c3cc(OC)ccc3O)[nH]n2)cc1	nt	-7	-13	-8	-2	1
CCCCOc1ccc(/C=C/C(=O)Nc2ccc(C(N)=O)cc2)cc1	nt	-2	3	2	22*	2
CCCC#Cc1ccc2c(c1)O[C@H](CN(C)C(=O)Nc1ccccc1F)[C@@H](C)CN([C@H](C)CO)S2(=O)=O	0	nt	nt	nt	nt	nt
O=C(O)C1CC2CCC1CC2 (stereo unspecified)	0	nt	nt	nt	-4	nt
CO[C@@H]1CN(C)C(=O)c2ccc(NS(C)(=O)=O)cc2OC[C@H](C)N(C)C[C@@H]1C	0	nt	nt	nt	nt	nt
CCC(C)N(C)Cc1cccc(C2(O)CCN(S(=O)(=O)c3ccc(F)c(C)c3)CC2)c1 (stereo unspecified)	nt	-27	-6	38*	-4	6
N#C[C@H]1[C@@H](c2ccc(C3=CCCCC3)cc2)[C@H](CO)N1C(=O)NC1CCCCC1	0	nt	nt	nt	nt	nt
O=C(Nc1cccc(C2OCCCO2)c1)c1cccs1	nt	10	2	0	21*	3
Cc1ccc(NC(=O)c2ccc(NCCCN3CCC(C)CC3)c([N+](=O)[O-])c2)c(C)c1	0	-27	-4	22	0	3
Cc1cccc(S(=O)(=O)Nc2nc3ccccc3nc2Nc2ccc3c(c2)OCO3)c1	0	13	10	-6	21*	-9
O=C1/C(=C/c2ccco2)SC(=S)N1c1cccnc1	0	14	nt	-15	-2	nt
CO[C@H]1CC[C@@H]2CCN(C)C(=O)CCCN(C)C(=O)c3cccc(C#N)c3OC[C@@H]1O2	0	nt	nt	nt	nt	nt
C[C@H](CO)N1C[C@H](C)[C@@H](CN(C)S(=O)(=O)c2cccs2)Oc2ccc(NS(=O)(=O)c3cn(C)cn3)cc2CC1=O	0	nt	nt	nt	nt	nt
CC(=O)c1ccc(NC(=O)COc2ccccc2C(=O)Nc2ccccc2)cc1	0	-12	3	-18	15*	1
CC(C)NC(=O)N[C@@H]1CC[C@@H](CC(=O)NCc2ccc(Oc3ccccc3)cc2)O[C@@H]1CO	0	nt	nt	nt	nt	nt
COc1cccc(NC(=O)CCNS(=O)(=O)c2cccc3nsnc23)c1	44*	-10	6	3	0	6
Oc1ccc(Br)cc1-c1cc(-c2ccc(Cl)cc2)n[nH]1	nt	1	-15	4	42*	3
CCOc1c2ccc(C(=O)N[C@H](C)C3CCCCC3)cc2nn1CCOC	44*	-6	4	-26	-5	0
C[C@@H]1CCCCO[C@@H](CN(C)Cc2ccc(C(F)(F)F)cc2)[C@H](C)CN([C@H](C)CO)C(=O)c2cc(NC(=O)CCC(F)(F)F)ccc2O1	0	nt	nt	nt	nt	nt
